Holding throughout (type): functional
One assay relates to NCI-H460. The assay can be described thus: Growth inhibition of human NCI-H460 cells measured after 48 hrs by sulforhodamine B assay. The note with it: NCI-H460, 48 h. The gist of the method: (§1)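 Cells were seeded in RPMI1640 with 5% fetal bovine serum and incubated 24 h before serial dilutions of sample were added. After 48 h exposure, cells were fixed with trichloroacetic acid and stained with sulforhodamine B, and optical density was read by plate reader.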
On the technique in general: The SRB assay estimates cell density from bound dye.

Assay [1] in a line: Growth inhibition of human KM20L2 cells measured after 48 hrs by sulforhodamine B assay. The note with it: KM-20L2, 48 h. The method in brief: as §1
The next assay deals with P388. The assay can be described thus: Growth inhibition of mouse P388 cells measured after 48 hrs by sulforhodamine B assay. The following applies: P388, 48 h, read-out: ED50 (the source's name).
A short description of assay [2]: Growth inhibition of human BxPC3 cells measured after 48 hrs by sulforhodamine B assay. The note with it: BXPC-3, 48 h. The gist of the method:
as §1

Another assay has as its system MCF7. Kind of assay: Growth inhibition of human MCF7 cells measured after 48 hrs by sulforhodamine B assay. The following applies: MCF7, 48 h. The method in brief: as §1
The nature of assay [3]: Growth inhibition of human SF268 cells measured after 48 hrs by sulforhodamine B assay. The note with it: SF-268, 48 h. The gist of the method:
as §1

Assay [4] in a line: Growth inhibition of human DU145 cells measured after 48 hrs by sulforhodamine B assay. The following applies: DU-145, 48 h. The method in brief:
as §1

Structures are written as SMILES. In brackets after ≈: the same amount, converted by molar mass.

Take `COc1cc(-c2c3c(nc4cc5c(cc24)OCO5)COC3=O)cc(OC)c1OC`: the GI50 (in general, the concentration that inhibits growth by half) was found to be 2.8 µg/mL (≈ 7.08 µM) in the assay on NCI-H460; 2.1 µg/mL (≈ 5.31 µM) in assay [1]; 4.1 µg/mL (≈ 10.4 µM) in assay [2]; 3.4 µg/mL (≈ 8.6 µM) in the assay on MCF7; 2.4 µg/mL (≈ 6.07 µM) in assay [3]; 2.4 µg/mL (≈ 6.07 µM) in assay [4]. Besides, the EC50 in the assay with P388 came to 3.6 µg/mL (≈ 9.11 µM).
As for `COc1cc(C2C3=C(COC3=O)N(CCO)c3cc4c(cc32)OCO4)cc(OC)c1OC` (stereo not drawn), the GI50 in the assay on NCI-H460 worked out at 0.58 µg/mL (≈ 1.31 µM); in assay [1], 0.52 µg/mL (≈ 1.18 µM); in assay [2], 0.6 µg/mL (≈ 1.36 µM); in the assay with MCF7, 0.37 µg/mL (≈ 0.838 µM); in assay [3], 0.41 µg/mL (≈ 0.929 µM); in assay [4], 1.3 µg/mL (≈ 2.94 µM). The EC50 in the assay on P388 was 2 µg/mL (≈ 4.53 µM).
`COc1cc(C2C3=C(COC3=O)N(C3CCCC3)c3cc4c(cc32)OCO4)cc(OC)c1O` (stereo not drawn): the concentration for 50% growth inhibition (GI50) came to 0.33 µg/mL (≈ 0.731 µM) in the assay with NCI-H460; 2.1 µg/mL (≈ 4.65 µM) in assay [1]; 0.53 µg/mL (≈ 1.17 µM) in assay [2]; 0.32 µg/mL (≈ 0.709 µM) with MCF7; 0.39 µg/mL (≈ 0.864 µM) in assay [3]; 0.41 µg/mL (≈ 0.908 µM) in assay [4].
Regarding `COc1cc(C2C3=C(COC3=O)Nc3cc(OC)c(OC)c(OC)c32)cc(Br)c1OC` (stereo not drawn), the GI50 in the assay with NCI-H460 turned out to be 0.35 µg/mL (≈ 0.711 µM); in assay [2] it was 0.56 µg/mL (≈ 1.14 µM); with MCF7, 0.12 µg/mL (≈ 0.244 µM); in assay [3], 0.11 µg/mL (≈ 0.223 µM); in assay [4], 0.42 µg/mL (≈ 0.853 µM). Also, in the assay on P388, the EC50 came to 0.11 µg/mL (≈ 0.223 µM).
For `COc1cc(C2C3=C(COC3=O)N(CCN3CCOCC3)c3cc4c(cc32)OCO4)cc(OC)c1OC` (stereo not drawn), the GI50 worked out at 3 µg/mL (≈ 5.88 µM) with NCI-H460; 2.5 µg/mL (≈ 4.9 µM) in assay [1]; 3.5 µg/mL (≈ 6.86 µM) in assay [2]; 0.89 µg/mL (≈ 1.74 µM) in the assay on MCF7; 2.6 µg/mL (≈ 5.09 µM) in assay [3]; 2 µg/mL (≈ 3.92 µM) in assay [4]. Also, the EC50 in the assay with P388 is 2.6 µg/mL (≈ 5.09 µM).
On to `COc1cc(C2C3=C(COC3=O)N(CCCn3ccnc3)c3cc4c(cc32)OCO4)cc(OC)c1OC` (stereo not drawn), for which the GI50 with NCI-H460 turned out to be 3 µg/mL (≈ 5.93 µM); in assay [1], 2.2 µg/mL (≈ 4.35 µM); in assay [2] it was 2.9 µg/mL (≈ 5.74 µM); with MCF7, 0.64 µg/mL (≈ 1.27 µM); in assay [3], 2.5 µg/mL (≈ 4.95 µM); in assay [4], 2.1 µg/mL (≈ 4.15 µM). Also, the EC50 in the assay on P388 was determined as 2 µg/mL (≈ 3.96 µM).
With `COc1cc(C2C3=C(COC3=O)N(CCN3CCCCC3)c3cc4c(cc32)OCO4)cc(OC)c1OC` (stereo not drawn), the 50% growth inhibitory concentration (GI50) with NCI-H460 is over 10 µg/mL; in assay [1], over 10 µg/mL; in assay [2], 4.4 µg/mL (≈ 8.65 µM); in the assay with MCF7 it was over 10 µg/mL; in assay [3], over 10 µg/mL; in assay [4], over 10 µg/mL. The EC50 with P388 came to 1.7 µg/mL (≈ 3.34 µM).
For the compound `COc1cc(C2C3=C(COC3=O)N(C)c3cc4c(cc32)OCO4)cc(OC)c1OC` (stereo not drawn), the concentration for 50% growth inhibition (GI50) worked out at 0.032 µg/mL (≈ 0.0778 µM) in the assay with NCI-H460; 0.032 µg/mL (≈ 0.0778 µM) in assay [1]; 0.049 µg/mL (≈ 0.119 µM) in assay [2]; 0.034 µg/mL (≈ 0.0826 µM) in the assay with MCF7; 0.029 µg/mL (≈ 0.0705 µM) in assay [3]; 0.026 µg/mL (≈ 0.0632 µM) in assay [4]. Also, the EC50 in the assay on P388 came out at 0.027 µg/mL (≈ 0.0656 µM).
`COc1cc(C2C3=C(COC3=O)Nc3cc4c(cc32)OCO4)cc(OC)c1O` (stereo not drawn): the 50% growth inhibitory concentration (GI50) amounted to 0.027 µg/mL (≈ 0.0704 µM) in the assay on NCI-H460; 0.032 µg/mL (≈ 0.0835 µM) in assay [1]; 0.028 µg/mL (≈ 0.073 µM) in assay [2]; 0.025 µg/mL (≈ 0.0652 µM) in the assay on MCF7; 0.026 µg/mL (≈ 0.0678 µM) in assay [3]; 0.033 µg/mL (≈ 0.0861 µM) in assay [4]. In addition, the EC50 in the assay with P388 came out at 0.028 µg/mL (≈ 0.073 µM).
Take `COc1cc(C2C3=C(COC3=O)N(CCN(C)C)c3cc4c(cc32)OCO4)cc(OC)c1OC` (stereo not drawn): the 50% growth inhibitory concentration (GI50) is 1 µg/mL (≈ 2.13 µM) with NCI-H460; 0.51 µg/mL (≈ 1.09 µM) in assay [1]; 0.43 µg/mL (≈ 0.918 µM) in assay [2]; 0.29 µg/mL (≈ 0.619 µM) with MCF7; 0.46 µg/mL (≈ 0.982 µM) in assay [3]; 2.5 µg/mL (≈ 5.34 µM) in assay [4]. Further, the EC50 in the assay on P388 turned out to be 0.18 µg/mL (≈ 0.384 µM).
As to `COc1cc(C2C3=C(COC3=O)N(CCc3ccc(F)cc3)c3cc4c(cc32)OCO4)cc(OC)c1O` (stereo not drawn), the concentration for 50% growth inhibition (GI50) was 0.36 µg/mL (≈ 0.712 µM) with NCI-H460; 1.4 µg/mL (≈ 2.77 µM) in assay [2]; 0.34 µg/mL (≈ 0.673 µM) in the assay on MCF7; 0.48 µg/mL (≈ 0.95 µM) in assay [3]; 0.38 µg/mL (≈ 0.752 µM) in assay [4]. Further, the EC50 in the assay on P388 amounted to 0.21 µg/mL (≈ 0.415 µM).
Turning to `COc1cc(C2C3=C(COC3=O)N(Cc3ccc(F)cc3)c3cc4c(cc32)OCO4)cc(OC)c1OC` (stereo not drawn), the concentration for 50% growth inhibition (GI50) with NCI-H460 amounted to 0.031 µg/mL (≈ 0.0613 µM); in assay [1], 0.033 µg/mL (≈ 0.0653 µM); in assay [2], 0.046 µg/mL (≈ 0.091 µM); in the assay on MCF7, 0.037 µg/mL (≈ 0.0732 µM); in assay [3], 0.03 µg/mL (≈ 0.0593 µM); in assay [4], 0.047 µg/mL (≈ 0.093 µM). For the same compound, in the assay with P388, the EC50 worked out at 1.9 µg/mL (≈ 3.76 µM).
For the compound `COc1cc(C2C3=C(COC3=O)N(Cc3ccco3)c3cc4c(cc32)OCO4)cc(OC)c1O` (stereo not drawn), the concentration for 50% growth inhibition (GI50) worked out at 0.24 µg/mL (≈ 0.518 µM) in the assay with NCI-H460; 1 µg/mL (≈ 2.16 µM) in assay [2]; 0.054 µg/mL (≈ 0.117 µM) in the assay with MCF7; 0.061 µg/mL (≈ 0.132 µM) in assay [3]; 0.39 µg/mL (≈ 0.842 µM) in assay [4]. For the same compound, the EC50 with P388 amounted to 0.89 µg/mL (≈ 1.92 µM).
As to `COc1cc(C2C3=C(COC3=O)N(C3CCCC3)c3cc4c(cc32)OCO4)cc(OC)c1OC` (stereo not drawn), the GI50 with NCI-H460 was 0.16 µg/mL (≈ 0.344 µM); in assay [1], 0.12 µg/mL (≈ 0.258 µM); in assay [2], 0.083 µg/mL (≈ 0.178 µM); with MCF7, 0.045 µg/mL (≈ 0.0967 µM); in assay [3], 0.062 µg/mL (≈ 0.133 µM); in assay [4], 0.27 µg/mL (≈ 0.58 µM).
